Values belong to the compound of their own block, whether it stands above or below them.
Experiments:
Homo sapiens = species: Homo sapiens; assay: Stabilization of 5'Dabcyl/3'FAM labeled human telomeric sequence G-quadruplex DNA assessed as increase in melting temperature at 2.5 uM pretreated for 5 mins at 30 degreeC followed by 5 mins incubation at 95 degreeC by fluorescence assay
In short: (§1)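 FRET melting in LiP buffer (10 mM LiOH, 50 mM KCl, pH 7.0 with H3PO4), ex 488 nm, em 520 nm. Samples were held 5 min at 30 °C, heated at 1 °C/min to 95 °C, held 5 min, then re-annealed. Tm came from first derivatives; ΔTm = shift with ligand at 2.5; at least three runs.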

[1] = Stabilization of 5'Dabcyl/3'FAM labeled duplex DNA (unknown origin) assessed as increase in melting temperature at 2.5 uM pretreated for 5 mins at 30 degreeC followed by 5 mins incubation at 95 degreeC by fluorescence assay; in short: as §1
CCRF-CEM = assay: Growth inhibition of human CCRF-CEM cells incubated for 48 hrs by sulforhodamine B assay; assay type: functional
HL-60 = assay: Growth inhibition of human HL60 cells incubated for 48 hrs by sulforhodamine B assay; assay type: functional; conditions: HL-60, 48 h
K562 = assay: Growth inhibition of human K562 cells incubated for 48 hrs by sulforhodamine B assay; assay type: functional; conditions: K562, 48 h
MOLT-4 = assay: Growth inhibition of human MOLT4 cells incubated for 48 hrs by sulforhodamine B assay; assay type: functional; conditions: MOLT-4, 48 h
RPMI-8226 = assay: Growth inhibition of human RPMI8226 cells incubated for 48 hrs by sulforhodamine B assay; assay type: functional; conditions: RPMI-8226, 48 h
SR = assay: Growth inhibition of human SR cells incubated for 48 hrs by sulforhodamine B assay; assay type: functional
A549 = assay: Growth inhibition of human A549/ATCC cells incubated for 48 hrs by sulforhodamine B assay; assay type: functional; conditions: A549, 48 h
EKVX = assay: Growth inhibition of human EKVX cells incubated for 48 hrs by sulforhodamine B assay; assay type: functional
HOP-62 = assay: Growth inhibition of human HOP62 cells incubated for 48 hrs by sulforhodamine B assay; assay type: functional; conditions: HOP-62, 48 h
NCI-H226 = assay: Growth inhibition of human NCI-H226 cells incubated for 48 hrs by sulforhodamine B assay; assay type: functional; conditions: NCI-H226, 48 h
NCI-H460 = assay: Growth inhibition of human NCI-H460 cells incubated for 48 hrs by sulforhodamine B assay; assay type: functional; conditions: NCI-H460, 48 h
NCI-H522 = assay: Growth inhibition of human NCI-H522 cells incubated for 48 hrs by sulforhodamine B assay; assay type: functional; conditions: NCI-H522, 48 h
COLO 205 = assay: Growth inhibition of human COLO205 cells incubated for 48 hrs by sulforhodamine B assay; assay type: functional; conditions: COLO 205, 48 h
HCC 2998 = assay: Growth inhibition of human HCC2998 cells incubated for 48 hrs by sulforhodamine B assay; assay type: functional; conditions: HCC 2998, 48 h
HCT-116 = assay: Growth inhibition of human HCT116 cells incubated for 48 hrs by sulforhodamine B assay; assay type: functional; conditions: HCT-116, 48 h
HCT-15 = assay: Growth inhibition of human HCT15 cells incubated for 48 hrs by sulforhodamine B assay; assay type: functional; conditions: HCT-15, 48 h
KM12 = assay: Growth inhibition of human KM12 cells incubated for 48 hrs by sulforhodamine B assay; assay type: functional; conditions: KM12, 48 h
SW-620 = assay: Growth inhibition of human SW620 cells incubated for 48 hrs by sulforhodamine B assay; assay type: functional; conditions: SW-620, 48 h
SF-295 = assay: Growth inhibition of human SF295 cells incubated for 48 hrs by sulforhodamine B assay; assay type: functional; conditions: SF-295, 48 h
SF-539 = assay: Growth inhibition of human SF539 cells incubated for 48 hrs by sulforhodamine B assay; assay type: functional; conditions: SF-539, 48 h
SNB-19 = assay: Growth inhibition of human SNB19 cells incubated for 48 hrs by sulforhodamine B assay; assay type: functional; conditions: SNB-19, 48 h
SNB-75 = assay: Growth inhibition of human SNB75 cells incubated for 48 hrs by sulforhodamine B assay; assay type: functional; conditions: SNB-75, 48 h
U-251 = assay: Growth inhibition of human U251 cells incubated for 48 hrs by sulforhodamine B assay; assay type: functional; conditions: U-251, 48 h
LOX IMVI = assay: Growth inhibition of human LOXIMVI cells incubated for 48 hrs by sulforhodamine B assay; assay type: functional
M14 = assay: Growth inhibition of human M14 cells incubated for 48 hrs by sulforhodamine B assay; assay type: functional; conditions: M14, 48 h
SK-MEL-5 = assay: Growth inhibition of human SK-MEL-5 cells incubated for 48 hrs by sulforhodamine B assay; assay type: functional; conditions: SK-MEL-5, 48 h
UACC-257 = assay: Growth inhibition of human UACC257 cells incubated for 48 hrs by sulforhodamine B assay; assay type: functional; conditions: UACC-257, 48 h
UACC-62 = assay: Growth inhibition of human UACC62 cells incubated for 48 hrs by sulforhodamine B assay; assay type: functional; conditions: UACC-62, 48 h
IGROV-1 = assay: Growth inhibition of human IGROV1 cells incubated for 48 hrs by sulforhodamine B assay; assay type: functional; conditions: IGROV-1, 48 h
OVCAR-3 = assay: Growth inhibition of human OVCAR3 cells incubated for 48 hrs by sulforhodamine B assay; assay type: functional; conditions: OVCAR-3, 48 h
OVCAR-4 = assay: Growth inhibition of human OVCAR4 cells incubated for 48 hrs by sulforhodamine B assay; assay type: functional; conditions: OVCAR-4, 48 h
NCI/ADR-RES = assay: Growth inhibition of human NCI-ADR-RES cells incubated for 48 hrs by sulforhodamine B assay; assay type: functional
786-0 = assay: Growth inhibition of human 786-0 cells incubated for 48 hrs by sulforhodamine B assay; assay type: functional; conditions: 786-0, 48 h
A498 = assay: Growth inhibition of human A498 cells incubated for 48 hrs by sulforhodamine B assay; assay type: functional; conditions: A498, 48 h
ACHN = assay: Growth inhibition of human ACHN cells incubated for 48 hrs by sulforhodamine B assay; assay type: functional
CAKI-1 = assay: Growth inhibition of human Caki1 cells incubated for 48 hrs by sulforhodamine B assay; assay type: functional; conditions: CAKI-1, 48 h
SN12C = assay: Growth inhibition of human SN12C cells incubated for 48 hrs by sulforhodamine B assay; assay type: functional
UO-31 = assay: Growth inhibition of human UO31 cells incubated for 48 hrs by sulforhodamine B assay; assay type: functional; conditions: UO-31, 48 h
MDA-MB-231 = assay: Growth inhibition of human MDA-MB-231 cells incubated for 48 hrs by sulforhodamine B assay; assay type: functional; conditions: MDA-MB-231, 48 h
Hs-578T = assay: Growth inhibition of human Hs 578T cells incubated for 48 hrs by sulforhodamine B assay; assay type: functional
BT-549 = assay: Growth inhibition of human BT549 cells incubated for 48 hrs by sulforhodamine B assay; assay type: functional; conditions: BT-549, 48 h
NCI-H322M = assay: Growth inhibition of human NCI-H322M cells incubated for 48 hrs by sulforhodamine B assay; assay type: functional
TK-10 = assay: Growth inhibition of human TK10 cells incubated for 48 hrs by sulforhodamine B assay; assay type: functional; conditions: TK-10, 48 h

ΔTm (Homo sapiens): 29 °C
ΔTm [1]: 12.2 °C
GI50 (CCRF-CEM): 0.275 µM
GI50 (HL-60): 0.216 µM
GI50 (K562): 0.281 µM
GI50 (MOLT-4): 0.302 µM
GI50 (RPMI-8226): 0.394 µM
GI50 (A549): 0.258 µM
GI50 (NCI-H226): 0.808 µM
GI50 (NCI-H460): 0.313 µM
GI50 (NCI-H522): 0.172 µM
GI50 (COLO 205): 0.11 µM
GI50 (HCC 2998): 0.149 µM
GI50 (HCT-116): 0.185 µM
GI50 (HCT-15): 0.165 µM
GI50 (SW-620): 0.155 µM
GI50 (U-251): 0.173 µM
GI50 (SK-MEL-5): 0.153 µM
GI50 (OVCAR-3): 0.293 µM
GI50 (OVCAR-4): 0.155 µM
GI50 (786-0): 0.616 µM
GI50 (ACHN): 0.535 µM
GI50 (MDA-MB-231): 0.204 µM
GI50 (BT-549): 1.18 µM
Compound: COc1ccccc1CNCCCN1C(=O)c2ccc3c4c(ccc(c24)C1=O)C(=O)N(CCCNCCCCN)C3=O
GI50 (SR): 0.076 µM
GI50 (EKVX): 0.866 µM
GI50 (HOP-62): 0.29 µM
GI50 (KM12): 0.324 µM
GI50 (SF-295): 0.448 µM
GI50 (SF-539): 0.28 µM
GI50 (SNB-19): 0.292 µM
GI50 (SNB-75): 0.304 µM
GI50 (LOX IMVI): 0.188 µM
GI50 (M14): 0.343 µM
GI50 (UACC-257): 0.163 µM
GI50 (UACC-62): 0.175 µM
GI50 (IGROV-1): 0.179 µM
GI50 (NCI/ADR-RES): 0.366 µM
GI50 (A498): 0.619 µM
GI50 (CAKI-1): 0.198 µM
GI50 (SN12C): 0.28 µM
GI50 (UO-31): 1.86 µM
GI50 (Hs-578T): 1.12 µM

ΔTm (Homo sapiens): 1.4 °C
ΔTm [1]: 6.7 °C
GI50 (CCRF-CEM): 0.433 µM
GI50 (HL-60): 1.56 µM
GI50 (K562): 1.09 µM
GI50 (MOLT-4): 0.433 µM
GI50 (RPMI-8226): 1.11 µM
GI50 (A549): 1.76 µM
GI50 (NCI-H226): 1.78 µM
GI50 (NCI-H322M): 1.66 µM
GI50 (NCI-H460): 0.524 µM
GI50 (NCI-H522): 1.57 µM
GI50 (COLO 205): 0.57 µM
GI50 (HCC 2998): 1.86 µM
GI50 (HCT-116): 0.394 µM
GI50 (HCT-15): 1.41 µM
GI50 (SW-620): 0.442 µM
GI50 (U-251): 1.59 µM
GI50 (SK-MEL-5): 0.246 µM
GI50 (OVCAR-3): 0.301 µM
GI50 (OVCAR-4): 0.257 µM
GI50 (786-0): 1.94 µM
GI50 (ACHN): 1.66 µM
GI50 (MDA-MB-231): 1.59 µM
GI50 (BT-549): 1.66 µM
Compound: COc1ccccc1CNCCCN1C(=O)c2ccc3c4c(ccc(c24)C1=O)C(=O)N(CCCN)C3=O
GI50 (SR): 0.167 µM
GI50 (HOP-62): 1.24 µM
GI50 (KM12): 1.62 µM
GI50 (SF-295): 1.43 µM
GI50 (SF-539): 1.3 µM
GI50 (SNB-19): 1.51 µM
GI50 (SNB-75): 1.58 µM
GI50 (LOX IMVI): 0.526 µM
GI50 (M14): 1.06 µM
GI50 (UACC-257): 0.424 µM
GI50 (UACC-62): 0.369 µM
GI50 (IGROV-1): 1 µM
GI50 (NCI/ADR-RES): 2.9 µM
GI50 (A498): 1.54 µM
GI50 (CAKI-1): 1.76 µM
GI50 (SN12C): 1.17 µM
GI50 (TK-10): 1.64 µM
GI50 (UO-31): 1.5 µM
GI50 (Hs-578T): 1.74 µM
